Rows were chosen to be rich in hits. Some 3.5% of all compounds tested hit in one or more screens of this group.
RGS4 inh: human RGS4 inhibition; P49798; HEK293 M3R/RGS4 inducible, Fluo-4 calcium flux; stronger effect = higher value; triggered by carbachol at its EC20; B-score at 10 µM; 310,000 compounds, 0.45% hits; AID 463165;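 active = B-score, a plate-corrected calcium signal, over three deviations above library mean, with baseline fluorescence within five deviations of library mean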;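 note: RGS4 expression induced by doxycycline in cells with stable M3 receptor; B-score is computed from the integrated fluorescence ratio over baseline after carbachol; higher B-score means a larger calcium signal and so more RGS4 inhibition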
MrgX1 antagonist: blocks BAM8-22 activation of human MrgX1 receptor; Q96LB2; 310,000 compounds, 1.3% hits; B-score at 10 µM; MRGX1-HEK293 calcium flux, Fluo-4, BAM8-22 antagonism; stronger effect = lower value;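 active = calcium-response B-score plate-corrected more than 3 library SD below zero, starting fluorescence within 5 deviations, no agonist response on first addition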;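 note: peak minus trough fluorescence over baseline after final BAM8-22 challenge near maximal dose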
Target sequence (Q96LB2 whole entry, looked up): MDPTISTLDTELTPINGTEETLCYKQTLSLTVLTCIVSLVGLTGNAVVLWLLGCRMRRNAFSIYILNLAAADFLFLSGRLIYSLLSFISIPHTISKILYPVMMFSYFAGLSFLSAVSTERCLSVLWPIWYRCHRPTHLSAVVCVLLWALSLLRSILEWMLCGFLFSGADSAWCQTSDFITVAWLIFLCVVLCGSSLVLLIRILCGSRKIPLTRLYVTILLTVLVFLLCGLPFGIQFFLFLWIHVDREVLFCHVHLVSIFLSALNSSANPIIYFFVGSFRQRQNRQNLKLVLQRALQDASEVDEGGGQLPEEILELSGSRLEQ
RGS4 pot: potentiators or activators of RGS4. HEK293 M3R/inducible RGS4, carbachol calcium flux Fluo4; stronger effect = lower value. B-score at 10 µM. 310,000 compounds, 0.92% hits;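 active = B-score of the integrated calcium signal more than 4 SD below the library mean, with starting fluorescence not abnormally high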;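 note: negative B-score means reduced calcium response which marks RGS4 activation or potentiation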
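test system = M3R-expressing HEK293 line, RGS4 induced by doxycycline | probe or stimulus = carbachol at ECmax as muscarinic agonist stimulus | timing = dye loading 30 min 37 °C, buffer rest 30 min RT | signal = calcium dye Fluo4 fluorescence | evaluation = B score from integrated fluorescence ratio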
MrgX1 ag: activates human MrgX1 receptor signaling; B-score at 10 µM; MrgX1-HEK293 cells, Fluo-4 calcium fluorescence, agonist mode; stronger effect = higher value; 310,000 compounds, 0.44% hits; Q96LB2; AID 588627;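 active = calcium response B-score plate-corrected fluorescence ratio at least 3 library SD, with starting fluorescence B-score inside 5 SD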
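Test system: Stable human MrgX1 HEK293 cell line | Schedule: Overnight plating before 1 h dye loading | Read-out basis: Baseline-normalised fluorescence change ratio, B-scored | Detection: Kinetic calcium dye fluorescence, Fluo-4 NW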
MrgX1 allo act: human MrgX1 positive allosteric modulation, primary screen | Q96LB2 | MrgX1-HEK293, Fluo-4 calcium flux, FDSS; stronger effect = higher value | B-score at 10 µM | 310,000 compounds, 0.63% hits;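 active = plate-corrected calcium response at least 3 library SD above typical, normal starting fluorescence, not activating the receptor alone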;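 note: compound read alongside a low EC10 to EC30 dose of BAM8-22 agonist; peak minus trough fluorescence over baseline measured at the second addition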
RGS4 inh valid: RGS4 inhibitor validation; 1,700 compounds, 65% hits; HEK293 M3R/RGS4, carbachol calcium Fluo-4 fluorescence; carbachol added at its EC20; 0 = buffer wells, 100 = carbachol control; shares compounds with RGS4 inh; calcium response, % at 10 µM;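 active = duplicate-averaged calcium response above the buffer-only control mean plus 5 SD of those controls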;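 note: integrated fluorescence ratio F max minus min over baseline F0; higher response in RGS4-induced cells means RGS4 inhibition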
RGS4 uninduced: counter-screen for RGS4 inhibitors: effect in non-induced cells | shares compounds with RGS4 inh | HEK293 M3R non-induced, carbachol calcium Fluo-4; submaximal (EC20) carbachol stimulus; buffer wells 0%, carbachol control wells 100% | activity (percent), % at 10 µM | 1,900 compounds, 20% hits | AID 493000; call rule not given here;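 note: RGS4 induction absent so cells express M3R without RGS4; higher means more calcium signal and flags a non-specific hit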
M3R basal Ca ctr: second counter-screen for RGS4 inhibitors: non-induced cells without carbachol; shares compounds with RGS4 inh; calcium response (agonist-mode artifact), % at 10 µM; HEK293 M3R/RGS4 non-induced, Fluo-4 calcium, no carbachol; normalised: buffer wells 0%, carbachol wells 100%; 1,900 compounds, 22% hits;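 active = duplicate-averaged calcium rise in uninduced cells above buffer wells' mean plus 5 SD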
Numbers without * were called inactive; i = inactive; / = no result shown.

SMILES	RGS4 inh	MrgX1 antagonist	RGS4 pot	MrgX1 ag	MrgX1 allo act	RGS4 inh valid	RGS4 uninduced	M3R basal Ca ctr
O=C(Cc1ccccc1)N1CCC(c2ccccc2)C1 (stereo not drawn)	i	i	i	i	i	/	/	/
CCOC(=O)N1CCN(S(=O)(=O)c2ccc(C(=O)NNc3nc4c(C)cccc4s3)cc2)CC1	i	i	i	i	i	/	/	/
COC(=O)C(C)Sc1nc2c(c(=O)[nH]c(=O)n2C)n1CCC(C)C (stereo not drawn)	5.69*	i	i	i	i	26.5%*	56.0%*	i
O=C(NC1CCCCC1)c1cc(S(=O)(=O)N2CCCC2)ccc1Cl	i	i	i	i	i	/	/	/
CCOC(=O)[C@@H]1[C@H]2COc3ccc(Br)cc3[C@@H]2N2C(=O)N(c3ccc(Br)cc3)C(=O)[C@]12C	i	i	i	i	i	/	/	/
O=c1c2ccccc2nc(N/N=C/c2c(O)ccc3ccccc23)n1O	8.43*	i	i	i	i	40.0%*	43.5%*	i
CCN1C(=O)[C@H]2[C@@H](c3ccc(C)cc3)N3C(=O)N(c4cccc(Cl)c4)C(=O)[C@@]3(Cc3ccc(Cl)cc3)[C@H]2C1=O	/	i	/	i	i	/	/	/
CC(=O)Nc1ccc(-c2csc(NC(=O)C3=COCCO3)n2)cc1	i	i	i	i	i	/	/	/
O=C(O)CCc1ccc(-c2ccccc2)o1	5.06*	i	i	i	i	5.0%*	i	i
O=C(C1=C(O)C(=O)N(Cc2ccco2)C1c1cccc(O)c1)c1ccco1 (stereo not drawn)	4.67*	i	i	i	i	5.5%*	i	i
O=C(O)CCC(=O)NNC(=O)COc1cccc(Cl)c1	i	i	i	i	i	/	/	/
O=C(O)c1cccc(CN2C(=O)S/C(=C/c3cccc([N+](=O)[O-])c3)C2=O)c1	26.4*	i	i	i	i	62.5%*	73.0%*	i
CC(NC(=O)Cc1ccc([N+](=O)[O-])cc1)c1ccc2c(c1)OCO2 (stereo not drawn)	i	i	i	i	i	/	/	/
Cn1cc(Cl)c(C(=O)NNC(=S)NC2CCCCC2)n1	14.6*	i	i	i	i	39.0%*	49.5%*	i
Cn1ncc2c(N3CCN(c4ccc(Cl)c(Cl)c4)CC3)ncnc21	5.7*	i	i	i	i	9.5%*	i	i
CC(C)(C)c1cc(-n2ccnc2)n2ncc(-c3ccc(Cl)cc3)c2n1	4.7*	i	i	i	i	14.5%*	i	i
CCOc1cc(-c2cc(-c3ccc(C)o3)nc(N)c2C#N)ccc1O	i	i	i	i	i	/	/	/
CCC(C)Nc1nc2c(C)cccn2c(=O)c1C=Nc1ccc(OC)cc1 (stereo not drawn)	i	i	i	i	i	/	/	/
CC(C)(C)Sc1ccc(/C=N/O)cc1[N+](=O)[O-]	6.81*	i	i	i	i	10.0%*	i	i
Cc1c(NC(=O)CN2CCN(c3ccc(O)cc3)CC2)c(=O)n(-c2ccccc2)n1C	i	i	i	i	i	/	/	/
Cc1cc(Br)ccc1NC(=S)NCCc1ccccc1	i	i	i	i	i	/	/	/
N#CC(C(=O)NC1CCCCC1)=C1CCCCCC1	i	i	i	i	i	/	/	/
CCOC(=O)[C@@H]1[C@H]2COc3ccccc3[C@@H]2N2C(=O)N(c3ccc(C(F)(F)F)cc3)C(=O)[C@]12C	i	i	i	i	i	i	i	i
CC1=CC(=O)c2ccccc2C1=O	i	i	i	i	i	/	/	/
COc1ccc2cc(C3C(C#N)=C(N)OC(C)=C3C(C)=O)c(Cl)nc2c1 (stereo not drawn)	5.6*	i	i	i	i	32.5%*	i	i
COC(=O)c1ccc(NC(=O)CN2C(=O)CC(C)S(=O)(=O)c3ccccc32)cc1 (stereo not drawn)	i	i	i	i	i	/	/	/

Source: PubChem (Johns Hopkins Ion Channel Center)
